ChEMBL document CHEMBL1155278, “3,4-Diaryl-isoxazoles and -imidazoles as potent dual inhibitors of p38alpha mitogen activated protein kinase and casein kinase 1delta” (J Med Chem, 2009)

Key:
[1] = target: Insulin-like growth factor 1 receptor (Homo sapiens) (UniProt P08069); assay: Inhibition of IGF1R assessed as residual activity at 0.1 uM by Cherenkov counting relative to control in presence of 5 uM ATP
Outline: (§1)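 Single-concentration screen at 0.1 µM across a panel of 76 protein kinases. Each kinase was run at an ATP concentration approximating its ATP Km. Results are % mean residual activity versus control assays without compound (n = 3 ± SD).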

[2] = target: Serine/threonine-protein kinase N2 (Homo sapiens) (UniProt Q16513); assay: Inhibition of PRK2 assessed as residual activity at 0.1 uM by Cherenkov counting relative to control in presence of 5 uM ATP
Outline: (§2)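 Single-concentration screen at 0.1 μM in a 76-kinase panel. ATP for each kinase was set near its Km for ATP. Residual activity is given as a percentage of control assays without compound, mean of n = 3 ± SD.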

[3] = target: MAP kinase-interacting serine/threonine-protein kinase 1 (Homo sapiens) (UniProt Q9BUB5); assay: Inhibition of MNK1 assessed as residual activity at 0.1 uM by Cherenkov counting relative to control in presence of 50 uM ATP
MAP kinase-interacting serine/threonine-protein kinase 1 (Homo sapiens), sequence (Q9BUB5 whole entry, looked up): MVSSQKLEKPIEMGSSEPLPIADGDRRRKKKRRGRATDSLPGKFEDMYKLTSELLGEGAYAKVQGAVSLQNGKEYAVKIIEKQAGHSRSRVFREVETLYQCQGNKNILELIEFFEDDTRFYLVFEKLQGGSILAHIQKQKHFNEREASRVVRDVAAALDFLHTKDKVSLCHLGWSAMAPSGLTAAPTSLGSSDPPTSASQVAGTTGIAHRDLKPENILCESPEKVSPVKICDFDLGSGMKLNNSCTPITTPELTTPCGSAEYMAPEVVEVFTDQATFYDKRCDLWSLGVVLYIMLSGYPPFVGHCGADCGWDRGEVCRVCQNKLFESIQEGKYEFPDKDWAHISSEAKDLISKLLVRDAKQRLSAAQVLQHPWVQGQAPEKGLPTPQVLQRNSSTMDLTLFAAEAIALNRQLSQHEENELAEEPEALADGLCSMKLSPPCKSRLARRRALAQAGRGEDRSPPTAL
Outline: (§3)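 Single-concentration selectivity screen at 0.1 μM against a panel of 76 protein kinases. Each kinase was run at an ATP level approximating its Km for ATP. Output is mean residual activity as % of the control assay without compound, n = 3 ± SD.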

[4] = target: Dual specificity tyrosine-phosphorylation-regulated kinase 1A (Homo sapiens) (UniProt Q13627); assay: Inhibition of DYRK1A assessed as residual activity at 0.1 uM by Cherenkov counting relative to control in presence of 50 uM ATP; outline: as §1
[5] = target: Ribosomal protein S6 kinase alpha-5 (Homo sapiens) (UniProt O75582); assay: Inhibition of MSK1 assessed as residual activity at 0.1 uM by Cherenkov counting relative to control in presence of 20 uM ATP; outline: as §3
[6] = target: T1, Casein kinase I isoform delta (Homo sapiens, UniProt P48730); assay: Inhibition of CK1delta assessed as residual activity at 0.1 uM by Cherenkov counting relative to control in presence of 20 uM ATP
T1 sequence (P48730 whole entry, looked up, canonical isoform): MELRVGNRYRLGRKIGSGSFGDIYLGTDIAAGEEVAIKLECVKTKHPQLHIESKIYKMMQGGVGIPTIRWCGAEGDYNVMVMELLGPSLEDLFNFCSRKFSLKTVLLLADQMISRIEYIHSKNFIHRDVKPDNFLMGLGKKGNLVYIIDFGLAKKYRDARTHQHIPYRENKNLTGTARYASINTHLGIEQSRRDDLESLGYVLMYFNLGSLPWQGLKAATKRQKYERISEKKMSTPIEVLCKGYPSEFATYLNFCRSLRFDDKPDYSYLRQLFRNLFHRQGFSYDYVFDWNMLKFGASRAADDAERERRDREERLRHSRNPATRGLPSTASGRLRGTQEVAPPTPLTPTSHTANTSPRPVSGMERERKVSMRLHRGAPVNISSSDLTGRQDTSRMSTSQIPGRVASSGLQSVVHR
Outline: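 CK1δ tested within a 76-protein-kinase panel with compound at 0.1 µM. ATP for each kinase was set near its Km for ATP. Read-out was residual activity as % of control assays without compound, given as mean ± SD, n = 3.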

[7] = target: SRSF protein kinase 1 (Homo sapiens) (UniProt Q96SB4); assay: Inhibition of SRPK1 assessed as residual activity at 0.1 uM by Cherenkov counting relative to control in presence of 50 uM ATP; outline: as §2
[8] = target: RAC-alpha serine/threonine-protein kinase (Homo sapiens) (UniProt P31749); assay: Inhibition of PKBalpha assessed as residual activity at 0.1 uM by Cherenkov counting relative to control in presence of 5 uM ATP; outline: as §2
[9] = target: Insulin receptor-related protein (Homo sapiens) (UniProt P14616); assay: Inhibition of IRR assessed as residual activity at 0.1 uM by Cherenkov counting relative to control in presence of 5 uM ATP; outline: as §3
Insulin receptor-related protein (Homo sapiens), sequence (P14616 27-742 limits assumed): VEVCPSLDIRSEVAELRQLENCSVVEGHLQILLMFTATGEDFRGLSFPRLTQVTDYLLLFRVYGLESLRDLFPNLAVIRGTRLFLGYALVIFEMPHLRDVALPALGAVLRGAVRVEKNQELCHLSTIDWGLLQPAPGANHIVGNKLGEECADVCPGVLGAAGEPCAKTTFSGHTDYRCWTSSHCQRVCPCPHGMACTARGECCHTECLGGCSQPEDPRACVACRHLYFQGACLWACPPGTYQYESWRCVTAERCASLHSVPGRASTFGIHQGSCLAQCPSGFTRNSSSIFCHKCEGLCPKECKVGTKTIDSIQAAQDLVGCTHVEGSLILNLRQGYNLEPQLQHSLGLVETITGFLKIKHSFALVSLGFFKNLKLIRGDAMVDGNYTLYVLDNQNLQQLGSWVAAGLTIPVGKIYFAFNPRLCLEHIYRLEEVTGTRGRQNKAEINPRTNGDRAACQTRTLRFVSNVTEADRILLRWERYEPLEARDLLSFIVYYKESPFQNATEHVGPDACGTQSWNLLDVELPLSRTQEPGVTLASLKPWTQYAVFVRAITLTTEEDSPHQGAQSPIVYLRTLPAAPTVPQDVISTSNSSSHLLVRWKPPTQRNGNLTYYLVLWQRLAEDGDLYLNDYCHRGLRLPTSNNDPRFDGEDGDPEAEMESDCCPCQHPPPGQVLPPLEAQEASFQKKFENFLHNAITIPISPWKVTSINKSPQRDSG
Insulin receptor-related protein (Homo sapiens), sequence (P14616 747-1297 limits assumed): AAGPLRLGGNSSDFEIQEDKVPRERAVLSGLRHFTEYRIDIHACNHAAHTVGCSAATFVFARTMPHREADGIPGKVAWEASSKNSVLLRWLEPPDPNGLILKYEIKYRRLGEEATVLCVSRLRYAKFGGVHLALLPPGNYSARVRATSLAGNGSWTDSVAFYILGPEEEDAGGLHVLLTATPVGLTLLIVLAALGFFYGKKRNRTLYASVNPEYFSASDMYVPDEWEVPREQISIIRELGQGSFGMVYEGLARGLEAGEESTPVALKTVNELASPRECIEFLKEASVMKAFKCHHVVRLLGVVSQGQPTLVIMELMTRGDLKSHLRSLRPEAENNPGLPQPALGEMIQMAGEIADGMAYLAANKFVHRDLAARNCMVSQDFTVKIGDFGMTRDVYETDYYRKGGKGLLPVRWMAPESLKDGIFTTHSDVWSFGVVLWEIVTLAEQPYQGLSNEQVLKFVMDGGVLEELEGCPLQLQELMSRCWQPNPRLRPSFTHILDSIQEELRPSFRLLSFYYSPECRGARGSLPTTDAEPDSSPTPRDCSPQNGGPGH

[10] = target: Serine/threonine-protein kinase pim-3 (Homo sapiens) (UniProt Q86V86); assay: Inhibition of PIM3 assessed as residual activity at 0.1 uM by Cherenkov counting relative to control in presence of 20 uM ATP; outline: as §3
[11] = target: Fibroblast growth factor receptor 1 (Homo sapiens) (UniProt P11362); assay: Inhibition of FGFR1 assessed as residual activity at 10 uM by Cherenkov counting relative to control in presence of 20 uM ATP
Outline: (§4)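 Single-point profiling at 10 µM in a panel of 78 protein kinases. Kinase activity is expressed as a percentage relative to control assays without compound.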

[12] = target: T2, Serine/threonine-protein kinase BRSK2 (Homo sapiens) (UniProt Q8IWQ3); assay: Inhibition of BRSK2 assessed as residual activity at 10 uM by Cherenkov counting relative to control in presence of 50 uM ATP; outline: as §4
T2 sequence (whole entry): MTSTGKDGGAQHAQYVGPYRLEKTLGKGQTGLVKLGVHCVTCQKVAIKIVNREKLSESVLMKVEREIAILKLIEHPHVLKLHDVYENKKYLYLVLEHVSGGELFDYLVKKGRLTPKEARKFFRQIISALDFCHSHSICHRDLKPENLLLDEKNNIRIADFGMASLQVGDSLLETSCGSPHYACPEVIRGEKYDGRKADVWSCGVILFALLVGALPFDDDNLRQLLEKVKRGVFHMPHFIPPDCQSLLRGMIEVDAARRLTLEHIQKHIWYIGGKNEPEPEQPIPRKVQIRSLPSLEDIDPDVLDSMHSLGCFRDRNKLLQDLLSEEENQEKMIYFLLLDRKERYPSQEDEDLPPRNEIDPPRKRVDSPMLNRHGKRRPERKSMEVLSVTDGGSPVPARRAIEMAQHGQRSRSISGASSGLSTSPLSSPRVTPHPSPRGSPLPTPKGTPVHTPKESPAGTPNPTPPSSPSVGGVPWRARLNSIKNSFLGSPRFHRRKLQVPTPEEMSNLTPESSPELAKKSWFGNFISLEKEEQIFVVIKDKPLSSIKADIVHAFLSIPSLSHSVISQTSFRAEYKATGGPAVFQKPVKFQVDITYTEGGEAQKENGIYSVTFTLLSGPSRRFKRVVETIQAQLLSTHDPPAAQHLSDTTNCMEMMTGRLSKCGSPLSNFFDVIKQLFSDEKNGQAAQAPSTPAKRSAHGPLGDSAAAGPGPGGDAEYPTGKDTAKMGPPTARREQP

[13] = target: T1, Casein kinase I isoform delta; assay: Inhibition of CK1delta assessed as residual activity at 10 uM by Cherenkov counting relative to control in presence of 20 uM ATP
Outline: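 CK1δ tested within a 78-protein-kinase panel with compound at 10 µM. Activity is expressed as a percentage of kinase activity relative to control assays run without compound.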

[14] = target: Serine/threonine-protein kinase Nek7 (Homo sapiens) (UniProt Q8TDX7); assay: Inhibition of NEK7 assessed as residual activity at 10 uM by Cherenkov counting relative to control
Serine/threonine-protein kinase Nek7 (Homo sapiens), sequence (Q8TDX7 whole entry, looked up): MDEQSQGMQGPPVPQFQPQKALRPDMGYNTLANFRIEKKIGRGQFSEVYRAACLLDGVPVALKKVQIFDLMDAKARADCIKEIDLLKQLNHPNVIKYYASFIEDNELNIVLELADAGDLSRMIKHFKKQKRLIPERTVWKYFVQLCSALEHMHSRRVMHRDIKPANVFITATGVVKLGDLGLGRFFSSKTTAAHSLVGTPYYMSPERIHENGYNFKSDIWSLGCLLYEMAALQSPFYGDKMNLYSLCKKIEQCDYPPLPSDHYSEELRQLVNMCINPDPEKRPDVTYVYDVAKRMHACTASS

[15] = target: MAP kinase-interacting serine/threonine-protein kinase 1 (Homo sapiens) (UniProt Q9BUB5); assay: Inhibition of MNK1 assessed as residual activity at 10 uM by Cherenkov counting relative to control in presence of 50 uM ATP
[16] = target: Ephrin type-A receptor 2 (Homo sapiens) (UniProt P29317); assay: Inhibition of EPHA2 assessed as residual activity at 10 uM by Cherenkov counting relative to control in presence of 50 uM ATP; outline: as §4
[17] = Inhibition of PHK assessed as residual activity at 10 uM by Cherenkov counting relative to control
[18] = target: Homeodomain-interacting protein kinase 3 (Homo sapiens) (UniProt Q9H422); assay: Inhibition of HIPK3 assessed as residual activity at 10 uM by Cherenkov counting relative to control; outline: as §4
[19] = target: MAP kinase-interacting serine/threonine-protein kinase 2 (Homo sapiens) (UniProt Q9HBH9); assay: Inhibition of MNK2 assessed as residual activity at 10 uM by Cherenkov counting relative to control in presence of 50 uM ATP
MAP kinase-interacting serine/threonine-protein kinase 2 (Homo sapiens), sequence (Q9HBH9 whole entry, looked up): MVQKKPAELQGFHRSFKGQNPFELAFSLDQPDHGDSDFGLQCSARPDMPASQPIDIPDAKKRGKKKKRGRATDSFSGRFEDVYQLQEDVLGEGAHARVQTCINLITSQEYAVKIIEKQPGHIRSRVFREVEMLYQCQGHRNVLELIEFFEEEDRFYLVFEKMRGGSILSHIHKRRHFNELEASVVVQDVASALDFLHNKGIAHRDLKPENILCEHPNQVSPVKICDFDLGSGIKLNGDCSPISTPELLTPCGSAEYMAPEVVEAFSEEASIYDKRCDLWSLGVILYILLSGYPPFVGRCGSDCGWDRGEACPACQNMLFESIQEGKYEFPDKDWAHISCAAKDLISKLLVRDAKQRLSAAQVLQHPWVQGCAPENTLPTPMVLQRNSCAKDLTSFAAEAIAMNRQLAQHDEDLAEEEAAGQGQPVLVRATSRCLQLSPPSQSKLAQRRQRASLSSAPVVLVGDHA

Insulin-like growth factor 1 receptor (Homo sapiens), sequence (P08069 31-736 limits assumed): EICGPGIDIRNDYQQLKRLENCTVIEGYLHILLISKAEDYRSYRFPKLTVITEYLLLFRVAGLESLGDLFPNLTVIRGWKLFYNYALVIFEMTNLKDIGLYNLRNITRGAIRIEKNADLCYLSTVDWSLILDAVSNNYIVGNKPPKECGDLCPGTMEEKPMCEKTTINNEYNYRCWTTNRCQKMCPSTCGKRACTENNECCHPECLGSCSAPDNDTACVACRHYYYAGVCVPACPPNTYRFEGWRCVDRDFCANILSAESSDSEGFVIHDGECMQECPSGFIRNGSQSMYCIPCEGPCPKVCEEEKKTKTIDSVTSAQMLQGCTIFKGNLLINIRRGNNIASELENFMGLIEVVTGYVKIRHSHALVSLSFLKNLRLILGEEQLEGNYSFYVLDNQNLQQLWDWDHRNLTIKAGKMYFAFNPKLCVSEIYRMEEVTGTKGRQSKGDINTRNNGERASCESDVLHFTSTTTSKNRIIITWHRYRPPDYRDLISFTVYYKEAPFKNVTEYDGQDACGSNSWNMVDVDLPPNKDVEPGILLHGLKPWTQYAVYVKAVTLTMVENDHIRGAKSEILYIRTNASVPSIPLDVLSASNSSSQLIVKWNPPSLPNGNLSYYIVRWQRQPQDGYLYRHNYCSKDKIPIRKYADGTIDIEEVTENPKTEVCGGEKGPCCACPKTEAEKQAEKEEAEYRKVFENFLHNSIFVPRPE
Insulin-like growth factor 1 receptor (Homo sapiens), sequence (P08069 741-1367 limits assumed): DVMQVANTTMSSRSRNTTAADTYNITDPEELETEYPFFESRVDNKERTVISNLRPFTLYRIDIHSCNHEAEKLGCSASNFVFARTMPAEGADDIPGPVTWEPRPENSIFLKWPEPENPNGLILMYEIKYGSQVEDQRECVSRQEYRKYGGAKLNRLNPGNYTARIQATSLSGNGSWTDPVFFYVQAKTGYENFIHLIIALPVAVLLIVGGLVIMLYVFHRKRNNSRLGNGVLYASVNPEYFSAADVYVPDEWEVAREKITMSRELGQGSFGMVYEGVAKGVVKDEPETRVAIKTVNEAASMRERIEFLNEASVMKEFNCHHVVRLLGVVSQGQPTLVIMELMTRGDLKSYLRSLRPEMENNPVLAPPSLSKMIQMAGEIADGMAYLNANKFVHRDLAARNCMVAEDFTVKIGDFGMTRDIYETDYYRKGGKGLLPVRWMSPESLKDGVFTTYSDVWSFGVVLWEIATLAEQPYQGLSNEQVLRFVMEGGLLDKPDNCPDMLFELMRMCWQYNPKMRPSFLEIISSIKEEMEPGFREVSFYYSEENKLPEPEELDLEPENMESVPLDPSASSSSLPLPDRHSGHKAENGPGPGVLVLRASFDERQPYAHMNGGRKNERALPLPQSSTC

In the case of `COc1ccc(/C=C/C(=O)Nc2cc(-c3[nH]c(SC)nc3-c3ccc(F)cc3)ccn2)c(OC)c1`, the Activity [1] is reported as 87%, the Activity [2] is reported as 95% and the Activity [3] is reported as 91%. For the same compound, the Activity [4] was 78%, the Activity [5] was 84% and the Activity [6] was 10%. For the same compound, the Activity [7] was 91%, the Activity [8] was 105% and the Activity [9] was 61%. For the same compound, the Activity [10] was 81%.
Work on `COc1ccc(/C=C/C(=O)Nc2cc(-c3[nH]c([S+](C)[O-])nc3-c3ccc(F)cc3)ccn2)c(OC)c1` (stereo not drawn) yielded an Activity [1] of 107%, an Activity [2] of 96% and an Activity [3] of 96%. It also gave an Activity [4] of 86%, an Activity [5] of 97% and an Activity [6] of 18%. The Activity [7] was 97%, the Activity [8] was 105% and the Activity [9] was 83%. The Activity [10] was 90%.
In the case of `CC(C)c1noc(-c2ccc(F)cc2)c1-c1ccncc1`, the Activity [11] is reported as 95%, the Activity [12] is reported as 93% and the Activity [13] is reported as 55%. It also gave an Activity [14] of 100%, an Activity [15] of 89% and an Activity [16] of 81%. For the same compound, the Activity [17] was 99%, the Activity [18] was 100% and the Activity [19] was 101%.
With `CC(C)c1onc(-c2ccc(F)cc2)c1-c1ccncc1` the Activity [11] was 81%, the Activity [12] was 87% and the Activity [13] was 6%. It also gave an Activity [14] of 104%, an Activity [15] of 96% and an Activity [16] of 79%. For the same compound, the Activity [17] was 96%, the Activity [18] was 92% and the Activity [19] was 110%.
